Hits are enriched below; roughly 5.6% of the tested compounds scored in any of these assays.
UPR XBP1 act: adaptive UPR (XBP1) activation; AID 463104; activation, % at 20 µM; CHO-XBP1 luciferase reporter, IRE1-XBP1 UPR activation, luminescence; percent of tunicamycin response, DMSO as zero; 330,000 compounds, 0.33% hits;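 active = versus positive control, 20 µM dose yields 30% or more activation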
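assay system = CHO-XBP1 luciferase reporter cells | amount = 1000 cells/well | buffer or medium = F12 plus 10% FBS | compound dosing = single point, 20 µM final compound, 1% DMSO | incubation = 16-18 h cell attachment at 37 °C, then 6 h compound exposure | detection = Steady-Glo luminescence read | controls = tunicamycin 10 µg/mL and vehicle-only wells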
UPR CHOP act: apoptotic UPR (CHOP) activation. CHO-CHOP luciferase reporter, luminescence; percent of tunicamycin response over DMSO baseline. 330,000 compounds, 0.34% hits. activation, % at 10 µM;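 active = at 10 µM dose, activation of 40% or more, normalized to positive control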
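Test system: CHO-CHOP cells, stable luciferase reporter of PERK-eIF2a-CHOP signalling | Quantity: 500 CHO-CHOP cells per well | Buffer or medium: F12 plus 10% serum | Compound dosing: 10 µM single point, 0.5% DMSO | Schedule: 6 h compound treatment, 37 °C | Signal: Luciferase luminescence | Control set: Tunicamycin high control, DMSO low control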
MPTP inh: blocks calcium-induced mitochondrial swelling. 360,000 compounds, 1.4% hits. isolated mouse mitochondria, Ca2+ swelling absorbance, 30 min. inhibition, % at 10 µM;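 active = inhibition of 50% or more, scaled per plate between neutral and stimulator controls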
NR3A LBD binder: NR3A (human) ligand-binding domain modulation | NR3A LBD differential scanning fluorimetry, Tm shift; 0% = protein alone, 100% = glycine-bound protein | Tm shift relative to glycine control, % at 25 µM | 340,000 compounds, 2.5% hits;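 active = melting temperature shift of at least 10% of the positive control shift, at one fixed dose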
aDG glyco up: alpha-DG glycosylation activation; Pro5-aDG cells, alpha-DG glycosylation AlphaScreen (IIH6); 0% Pro5, 100% B10-LARGE cell signal; activation, % at 10 µM; 360,000 compounds, 0.22% hits;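 active = activation of at least 8% versus controls, or a plate z-score of at least 8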;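 also: Pro5 are CHO cells carrying HIG-tagged alpha-DG that lacks glycosylation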
CHOP inhibitor: blocks CHOP induction under ER stress | CHO-K1 CHOP-promoter luciferase, tunicamycin-induced, 15-18 h | inhibition, % at 10 µM | 220,000 compounds, 3.8% hits;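 active = compounds that reduced the stress-induced luciferase reporter signal by more than about 70% of percent inhibition, limit read from the data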
CHOP confirm: confirmation of CHOP induction inhibitors. CHO-CHOP promoter luciferase reporter, tunicamycin-induced, luminescence. 2,100 compounds, 45% hits. AID 504437. inhibition, % at 10 µM. shares compounds with CHOP inhibitor;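 active = mean of three repeat readings of reporter signal inhibition above a set limit, cut at about 70% in these data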
Each line names hits and unclear results; the compound was inactive in the other large screens (follow-up assays come after a bar, where shown).

Nc1c(C(=O)N/N=C/c2ccc(F)cc2)oc2nc(-c3ccccc3)cc(-c3ccco3)c12	CHOP inhibitor 100.6 | CHOP confirm inactive
Cc1ccc(COc2ccc(Br)cc2/C=N/O)cc1	CHOP inhibitor 109.7 | CHOP confirm 104.5
O=C(NCc1ccco1)Nc1ccc([N+](=O)[O-])cc1	none
COC(=O)CSc1nnc2n1C(C)(C)Cc1ccccc1-2	none
CCC(C)C(NS(=O)(=O)c1ccc(C)cc1)C(=O)N1CCOCCOCCOCC1 (stereo not given)	none (no result: CHOP inhibitor)
O=C(COC(=O)CCc1c[nH]c2ccccc12)Nc1ccccc1	none (no result: CHOP inhibitor)
COc1ccc(NCc2nnc(SCC(=O)c3ccc(OC)cc3)o2)cc1	none
CC1CCN(S(=O)(=O)c2ccc3c(c2)C(=NO)c2cc(S(=O)(=O)N4CCC(C)CC4)ccc2-3)CC1	CHOP inhibitor 108.1 | CHOP confirm 138.5
Cc1ccc(O)c(C(=O)CC(=O)c2cccc(F)c2)c1	CHOP inhibitor 108.1 | CHOP confirm inactive
O=C(Nc1ccc(Cl)c(Cl)c1)c1ccncc1	none
C/C(CCc1oc2ccc(Br)cc2c1-c1ccc(C)o1)=N/O	CHOP inhibitor 97.3 | CHOP confirm inactive
O=[N+]([O-])c1ccc(COc2ccc(-c3[nH]ncc3-c3ccccc3)c(O)c2)cc1	NR3A LBD binder 24.9, CHOP inhibitor 99.4 | CHOP confirm 102.2
COC(=O)c1ccsc1NC(=O)CN1CCN(Cc2ccc3c(c2)OCO3)CC1	none
CCC(C)(C(=O)NC1CCCC1)N(C(C)=O)c1ccc(C)cc1 (stereo not given)	none
Cn1c(=O)c2c(nc(Sc3ncnn3CC(=O)NC(C)(C)C)n2C)n(C)c1=O	CHOP inhibitor 100.5 | CHOP confirm inactive
Cc1nc2c(=O)n(C)c(=O)n(C)c2nc1Cl	CHOP inhibitor 108.8 (no result: UPR XBP1 act, UPR CHOP act) | CHOP confirm 117.8
CCOC(=O)c1c(N)sc(C(O)(C(F)(F)F)C(F)(F)F)c1-c1ccc(Cl)cc1	CHOP inhibitor 97.5 | CHOP confirm 120.8
Cc1cc(NC(=O)NC2(C(F)(F)F)Oc3ccc(Cl)cc3O2)no1 (stereo not given)	CHOP inhibitor 98.9 | CHOP confirm 114.3
CC(=O)Nc1ccc(S(=O)(=O)NNC(=S)NCc2ccco2)cc1	none (no result: CHOP inhibitor)
CCN(CC)C(=S)Sc1c(-c2ccccc2)c2cc(Cl)ccc2[nH]c1=O	CHOP inhibitor 97.3 | CHOP confirm inactive
O=C(CNC(=O)c1ccccc1F)Nc1ccncc1	none (no result: CHOP inhibitor)
CCC(=O)/C=C1/Sc2ccccc2N1CC	none
CCc1ccc(/C=C2/C(=O)NC(=O)N2C(C)=O)cc1	none (no result: CHOP inhibitor)
O=C(CCl)N(c1ccc(Cl)cc1)c1c[nH]c2ccccc12	none (no result: CHOP inhibitor) | CHOP confirm 119
CCCCN(C(=O)C1CCN(C(=O)c2ccccc2C)CC1)c1c(N)n(CC(C)C)c(=O)[nH]c1=O	none (no result: UPR XBP1 act, UPR CHOP act, CHOP inhibitor)
C=CCOc1c(Br)cc(/C=N/n2c(CC)n[nH]c2=S)cc1Br	CHOP inhibitor 107.5 | CHOP confirm inactive
N#Cc1ccc(S(=O)(=O)N2CCC(C(=O)N3CCN(Cc4ccc5c(c4)OCO5)CC3)CC2)cc1	none (no result: CHOP inhibitor)
CCSc1nc(-c2ccccc2)nc(C(Cl)Cl)n1	CHOP inhibitor 106 | CHOP confirm 84
C=C(C)C1Cc2c(C)nn(-c3cccc4ccccc34)c2C1 (stereo not given)	CHOP inhibitor 101.3 | CHOP confirm inactive
O=C(CCN1C(=O)c2ccccc2C1=O)Nc1ccc(-c2nc3ccccc3s2)cc1	none
Cc1cccc2cc(C#N)c(NCCCNS(=O)(=O)c3ccc(Cl)cc3)nc12	CHOP inhibitor 103.6 | CHOP confirm inactive
COC(=O)c1ccc(OC(=O)CN2C(=O)c3ccccc3C2=O)cc1	none (no result: CHOP inhibitor)
O=C(CCCCCNc1nc(=S)[nH]c2ccccc12)NCCC1=CCCCC1	CHOP inhibitor 100.8 | CHOP confirm inactive
Cc1oc(=O)c(NC(=O)c2cccc(Cl)c2)cc1C(=O)c1ccccc1	CHOP inhibitor 104 | CHOP confirm inactive
CC1CCc2c(sc3ncn(CC(=O)N=Nc4c(O)[nH]c5ccccc45)c(=O)c23)C1 (stereo not given)	CHOP inhibitor 104.6 | CHOP confirm 113.0
Cc1ccc(NNC(=S)Nc2ccc(C(C)C)cc2)c(C)c1	CHOP inhibitor 105.5 | CHOP confirm inactive
O=S(=O)(C/C(=C/CO)S(=O)(=O)c1ccccc1)c1ccccc1	none (no result: CHOP inhibitor) | CHOP confirm 117.6
Cc1cccc(N/N=C(\C=N\N)C(=O)c2ccc(Br)cc2)c1	CHOP inhibitor 103.4 (no result: MPTP inh, NR3A LBD binder, aDG glyco up) | CHOP confirm inactive
O=C(O)/C=C/C(=O)NC1CCCCC1	none
O=C(COc1ccc(Cl)cc1)NCCNc1ccc([N+](=O)[O-])cc1	none (no result: CHOP inhibitor)
O=S(c1ccc2ccccc2c1)c1cnns1 (stereo not given)	CHOP inhibitor 105.5 | CHOP confirm inactive
C=C(C)COc1ccc(-c2[nH]ncc2-c2ccccc2)c(O)c1	CHOP inhibitor 101.7 | CHOP confirm inactive
O=C1C(=O)N(Cc2ccccc2)C(=O)N1CCOc1ccccc1	none
CCOc1cc(CNc2ccc(O)cc2)cc(Br)c1OCc1ccccc1F	CHOP inhibitor 109.6 | CHOP confirm inactive
COc1ccc(-n2nnnc2C(CCc2ccccc2)N2CCN(C/C=C/c3ccccc3)CC2)cc1 (stereo not given)	none (no result: UPR XBP1 act, UPR CHOP act, NR3A LBD binder, CHOP inhibitor)
COc1ccc(/C=N/NC(=O)c2cnccn2)cc1O	none
COc1ccc([N+](=O)[O-])cc1NS(=O)(=O)c1ccc(Cl)c(C(=O)Nc2sc3c(c2C#N)CCCCC3)c1	CHOP inhibitor 105.0 (no result: MPTP inh, NR3A LBD binder, aDG glyco up) | CHOP confirm inactive
Cc1ccc(Nc2nc(N)nc(N)c2N=O)cc1Cl	none (no result: UPR XBP1 act, UPR CHOP act, NR3A LBD binder, CHOP inhibitor)
COc1cc(-c2nc3cnccn3c2Nc2ccc(C(C)C)cc2)ccc1O	CHOP inhibitor 110.0 | CHOP confirm inactive
CC(C)(NO)/C(=N/O)c1ccc(Br)cc1	CHOP inhibitor 108.3 | CHOP confirm inactive
Cc1ccc(NC2=C/C(=N/S(=O)(=O)c3cccs3)c3ccccc3C2=O)cc1C	none (no result: UPR XBP1 act, UPR CHOP act)
Cc1ccc(S(=O)(=O)Nc2ccc3c(c2)OCCO3)cc1	none
CN(CC(=O)Nc1ccc(Cl)c(C(F)(F)F)c1)C(=O)c1cccc(N2C(=O)CCC2=O)c1	none (no result: CHOP inhibitor)

Source: PubChem (several laboratories)
